Key:
Vero = experiment: Cytotoxicity against Vero cells; format: cell-based; conditions: Chlorocebus sabaeus
Method in brief: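 Confluent Vero monolayers in 96-well trays, DMEM with 10% calf serum, exposed in triplicate to 1–500 µM for 48 h at 37 °C. Cells then fixed with 3.7% formaldehyde, rinsed and examined visually. IC50 taken as the concentration causing about 50% loss of monolayer.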

Neutrophil [1] = experiment: Apoptotic activity in human blood neutrophils after 72 hrs; format: functional; parameters: concentration or dose not given beside the values
Method in brief: (§1)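 Neutrophils (>98% pure) isolated from peripheral blood of healthy donors by dextran sedimentation and discontinuous plasma Percoll gradients. Cultured at 37 °C, 5% CO2 in RPMI 1640 with 10% autologous platelet-rich-plasma-derived serum. Compound given at 50 µM in DMSO; controls were untreated cells and 0.01% DMSO. Apoptosis scored by May-Grunwald Giemsa morphology, 500 cells/slide, at 0–72 h. Mean ± SD, n = 3-5.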

Neutrophil [2] = experiment: Apoptotic activity in human blood neutrophils after 24 hrs; format: functional; parameters: concentration or dose not given beside the values; method in brief: as §1
Neutrophil [3] = experiment: Apoptotic activity in human blood neutrophils after 48 hrs; format: functional; parameters: concentration or dose not given beside the values; method in brief: as §1
[4] = Partition coefficient, log P of the compound; format: physicochemical; conditions: octanol/water
[5] = Binding affinity to DNA by methyl green/DNA displacement assay; conditions: Homo sapiens

| SMILES | IC50 (Vero) | Activity (Neutrophil [1]) | Activity (Neutrophil [2]) | Activity (Neutrophil [3]) | logP [4] | C50 [5] |
| --- | --- | --- | --- | --- | --- | --- |
| O=C1c2cccnc2C(=O)N1Cc1ccc(Cl)cc1 | 95 µM | – | – | – | – | – |
| COc1ccc(CN2C(=O)c3cccnc3C2=O)cc1OC | > 100 µM | – | – | – | – | – |
| O=C1c2ccccc2C(=O)N1C12CC3CC(CC(C3)C1)C2 | 20 µM | 42.01% | 21.11% | 34.66% | 2.7 | – |
| O=C1[C@@H]2C3C=CC(CC3)[C@@H]2C(=O)N1c1ccccc1 | 67 µM | – | – | – | – | – |
| COc1ccc(CN2C(=O)c3nccnc3C2=O)cc1 | > 100 µM | – | – | – | – | – |
| C[C@@H](c1ccccc1)N1C(=O)c2nccnc2C1=O | 85 µM | – | – | – | – | – |
| O=C1c2nccnc2C(=O)N1Cc1ccc(Cl)cc1 | 88 µM | – | – | – | – | – |
| C[C@@H](c1ccccc1)N1C(=O)c2ccccc2C1=O | > 100 µM | – | – | – | – | – |
| CCCCCc1ccc(N2C(=O)[C@@H]3C4C=CC(CC4)[C@@H]3C2=O)cc1 | 10 µM | 70.01% | 39.11% | 58.06% | 4.2 | 31 µg/mL |
| CCN1C(=O)c2nccnc2C1=O | > 100 µM | – | – | – | – | – |
| O=C1c2nccnc2C(=O)N1c1ccccc1 | 71 µM | – | – | – | – | – |
| O=C1c2nccnc2C(=O)N1CCc1ccccc1 | > 100 µM | – | – | – | – | – |
| CCN1C(=O)[C@@H]2C3C=CC(CC3)[C@@H]2C1=O | > 100 µM | – | – | – | 0.8 | – |
| CC(C)c1cccc(C(C)C)c1N1C(=O)[C@@H]2C3C=CC(CC3)[C@@H]2C1=O | 16 µM | 59.2% | 32.4% | 49.11% | 4.6 | – |
| C[C@@H](c1ccccc1)N1C(=O)[C@@H]2C3C=CC(CC3)[C@@H]2C1=O | 49 µM | – | – | – | – | – |
| Cc1cccc(C)c1N1C(=O)c2cccnc2C1=O | 20 µM | 44.16% | 22.21% | 35% | 3.2 | 64 µg/mL |
| CCN1C(=O)c2cccnc2C1=O | > 100 µM | – | – | – | – | – |
| CC(C)(C)N1C(=O)c2nccnc2C1=O | 32 µM | 33.91% | 12% | 27.6% | 0.9 | – |
| O=C1c2cccnc2C(=O)N1C12CC3CC(CC(C3)C1)C2 | 18 µM | 56.1% | 31.1% | 46% | 2.3 | – |

| SMILES | IC50 (Vero) | Activity (Neutrophil [1]) | Activity (Neutrophil [2]) | Activity (Neutrophil [3]) | logP [4] | C50 [5] |
| --- | --- | --- | --- | --- | --- | --- |
| CC(C)c1cccc(C(C)C)c1N1C(=O)c2cccnc2C1=O | 21 µM | 41.62% | 19.1% | 32.77% | 4.6 | – |
| Cc1cccc(C)c1N1C(=O)[C@@H]2C3C=CC(CC3)[C@@H]2C1=O | 13 µM | 67.98% | 38.4% | 53.2% | 3.1 | 53 µg/mL |
| O=C1c2cccnc2C(=O)N1c1ccccc1 | 72 µM | – | – | – | – | – |
| Cc1cccc(C)c1N1C(=O)c2nccnc2C1=O | 18 µM | 50.1% | 28% | 42.03% | 2.7 | 59 µg/mL |
| COc1ccc(CN2C(=O)c3cccnc3C2=O)cc1 | > 100 µM | – | – | – | – | – |
| O=C1c2nccnc2C(=O)N1c1ccc(C(F)(F)F)cc1 | 80 µM | – | – | – | – | – |
| COc1ccc(CN2C(=O)c3nccnc3C2=O)cc1OC | > 100 µM | – | – | – | – | – |
| O=C1[C@@H]2C3C=CC(CC3)[C@@H]2C(=O)N1c1ccc(Cl)cc1 | 77 µM | – | – | – | – | – |
| C[C@H](c1ccccc1)N1C(=O)[C@@H]2C3C=CC(CC3)[C@@H]2C1=O | 43 µM | – | – | – | – | – |
| O=C1c2cccnc2C(=O)N1Cc1ccccc1 | > 100 µM | – | – | – | – | – |
| O=C1[C@@H]2C3C=CC(CC3)[C@@H]2C(=O)N1C12CC3CC(CC(C3)C1)C2 | 14 µM | 68.11% | 35.5% | 53.2% | 2.2 | 69 µg/mL |
| CCCCCc1ccc(N2C(=O)c3cccnc3C2=O)cc1 | 18 µM | 57.87% | 32.11% | 47.05% | 4.3 | 49 µg/mL |
| O=C1c2cccnc2C(=O)N1c1ccc(Cl)cc1 | 92 µM | – | – | – | – | – |
| CCCCCc1ccc(N2C(=O)c3nccnc3C2=O)cc1 | 16 µM | 60% | 31.1% | 49.2% | 3.8 | 42 µg/mL |
| O=C1c2nccnc2C(=O)N1Cc1ccccc1 | > 100 µM | – | – | – | – | – |
| O=c1[nH]cc(F)c(=O)[nH]1 [FLUOROURACIL] | 0.2 µM | – | – | – | – | – |
| O=C1c2ccccc2C(=O)N1Cc1ccccc1 | 100 µM | – | – | – | – | – |
| COc1ccc(CN2C(=O)[C@@H]3C4C=CC(CC4)[C@@H]3C2=O)cc1 | 67 µM | – | – | – | – | – |
| O=C1c2cccnc2C(=O)N1CCc1ccccc1 | > 100 µM | – | – | – | – | – |

| SMILES | IC50 (Vero) | Activity (Neutrophil [1]) | Activity (Neutrophil [2]) | Activity (Neutrophil [3]) | logP [4] | C50 [5] |
| --- | --- | --- | --- | --- | --- | --- |
| C[C@H](c1ccccc1)N1C(=O)c2cccnc2C1=O | 81 µM | – | – | – | – | – |
| CC(C)(C)N1C(=O)[C@@H]2C3C=CC(CC3)[C@@H]2C1=O | 27 µM | 35.64% | 12.82% | 29.76% | 1.3 | – |
| C[C@H](c1ccccc1)N1C(=O)c2nccnc2C1=O | 79 µM | – | – | – | – | – |
| CC(C)c1cccc(C(C)C)c1N1C(=O)c2nccnc2C1=O | 20 µM | 46.11% | 24.07% | 38.1% | 4.2 | – |
| CC(C)c1cccc(C(C)C)c1N1C(=O)c2ccccc2C1=O | 23 µM | 39.1% | 15.56% | 30.2% | 5.1 | – |
| O=C1c2ccccc2C(=O)N1c1ccccc1 [N-PHENYL-PHTHALIMIDE] | 82 µM | – | – | – | – | – |
| O=C1c2ccccc2C(=O)N1CCc1ccccc1 | 100 µM | – | – | – | – | – |
| COc1ccc(CN2C(=O)[C@@H]3C4C=CC(CC4)[C@@H]3C2=O)cc1OC | 63 µM | – | – | – | – | – |
| CC(C)(C)N1C(=O)c2cccnc2C1=O | 33 µM | 30.23% | 11% | 25.07% | 1.4 | – |
| C[C@@H](c1ccccc1)N1C(=O)c2cccnc2C1=O | 92 µM | – | – | – | – | – |
| O=C1[C@@H]2C3C=CC(CC3)[C@@H]2C(=O)N1CCc1ccccc1 | 87 µM | – | – | – | 2.5 | – |
| O=C1[C@@H]2C3C=CC(CC3)[C@@H]2C(=O)N1Cc1ccccc1 | 74 µM | – | – | – | 2.3 | – |
| O=C1c2cccnc2C(=O)N1c1ccc(C(F)(F)F)cc1 | 87 µM | – | – | – | – | – |
| O=C1[C@@H]2C3C=CC(CC3)[C@@H]2C(=O)N1Cc1ccc(Cl)cc1 | 51 µM | – | – | – | – | – |
| O=c1c(O)c(-c2ccc(O)c(O)c2)oc2cc(O)cc(O)c12 [QUERCETIN] | – | 71.3% | 39.9% | 49.9% | – | – |
| O=C1c2nccnc2C(=O)N1c1ccc(Cl)cc1 | 86 µM | – | – | – | – | – |
| O=C1[C@@H]2C3C=CC(CC3)[C@@H]2C(=O)N1c1ccc(C(F)(F)F)cc1 | 75 µM | – | – | – | – | – |
| O=C1c2nccnc2C(=O)N1C12CC3CC(CC(C3)C1)C2 | 18 µM | 54.05% | 30.01% | 45.1% | 1.8 | – |
